Results published in ChEMBL document CHEMBL4261485, “Towards the rational design of novel drugs based on solubility, partitioning/distribution, biomimetic permeability and biological activity exemplified by 1,2,4-thiadiazole derivatives” (Medchemcomm, 2017).
Values after ≈ are worked out from the molar mass of the structure shown.

What was measured:
[1] = 1-octanol/buffer distribution co-efficient, log D of compound at pH 7.4 at 298 K after 24 hrs by shake flask method; assay type: physicochemical
How it was run: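 Shake flask. Buffer (pH 7.4) and 1-octanol were pre-saturated by vigorous mixing for 24 h at 298 K (±0.1 K) and then allowed to separate. Compound was dissolved in the buffer-saturated octanol as stock, then mixed with the octanol-saturated buffer for 24 h at 298 K. Both phases were quantified by UV spectrophotometry against calibration curves. D = Coct/Cbuf.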

Rattus norvegicus = species: Rattus norvegicus; assay: Modulation of glutamate receptor in synaptosomes of rat brain cortex assessed as change in glutamate-induced 45Ca2+ uptake (K43/21) after 5 mins by liquid scintillation counting method; assay type: subcellular; set-up: concentration or dose not given beside the values
How it was run: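 Cortical synaptosomes (P2 fraction) from 9–10-day-old rats suspended in HEPES buffer pH 7.4 (NaCl, KCl, glucose; protein 1.5–2 mg mL−1), final Ca2+ 1.25 mM. 45Ca2+ uptake stimulated with 200 μM glutamate, 5 min at […]; stopped by GF/B filtration and three cold-buffer washes; beta counting. Uptake = stimulated minus unstimulated label, % of control; triplicate.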

[2] = 1-octanol/buffer partition co-efficient of compound in neutral form at pH 7.4 at 298 K after 24 hrs by shake flask method; assay type: physicochemical; details: pH 7.4, 24 h
[3] = 1-hexane/buffer partition co-efficient of compound in neutral form at pH 7.4 at 298 K after 24 hrs by shake flask method; assay type: physicochemical; details: pH 7.4, 24 h
[4] = Thermodynamic solubility of compound in buffer at 298 +/- 0.1 K after 24 hrs by shake flask method; assay type: physicochemical; details: read-out: Therm_solubility
How it was run: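 Shake flask at 298 K (±0.1 K). Phosphate buffer pH 7.4 (I = 0.15 mol L−1) was stirred with solid for 24 h, an equilibration time chosen from kinetic plateau experiments. Aliquot was centrifuged 5 min at 298 K, then isothermally filtered (0.45 μm) and diluted. Concentration was read by UV spectrophotometry (200–400 nm). Value is the mean of at least three replicates.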

[5] = 1-hexane/buffer distribution co-efficient, log D of compound at pH 7.4 at 298 K after 24 hrs by shake flask method; assay type: physicochemical; details: pH 7.4, 24 h
[6] = Permeability of compound at 5 mM using lipid layer at pH 7.4 at 298 K by spectrophotometric method; assay type: ADME; details: not told
[7] = Apparent permeability of compound at 5 mM using permeapad barrier at pH 7.4 at 298 K by spectrophotometric method; assay type: ADME; details: not told
How it was run: (§1)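 Franz diffusion cell at 298 K (±0.1 K). The donor (lower) chamber held 8 ml of drug solution, approximately 5 mM, in phosphate buffer saline (74 mM phosphate, pH 7.3–7.4, 280–290 mOsm with NaCl). The acceptor chamber held 1.5 ml buffer. Barrier was Permeapad or the support layer alone, without phospholipids. Cumulative permeated moles per barrier area were plotted against time in seconds. Replicates were at least triplicate, and Papp is the mean of the replicates.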

[8] = Permeability of compound at 5 mM using support layer at pH 7.4 at 298 K by spectrophotometric method; assay type: ADME; details: not told; how it was run: as §1

Row | SMILES | logD at 24 h [1] | Activity (Rattus norvegicus) | K [2] | K [3] | solubility thermodynamic at 24 h [4] | logD [5] | Papp at 5000 µM [6] | Papp at 5000 µM [7] | Papp at 5000 µM [8]
1 | CSc1cccc(Nc2nc(CC(C)O)ns2)c1 (configuration not stated) | 1.97 | 86.7% | 94 | 0.48 |  |  |  |  | 
2 | CC(O)Cc1nsc(Nc2ccc(Cl)c(Cl)c2)n1 (configuration not stated) | 2.79 | 51% | 610 | 0.17 |  |  |  |  | 
3 | CC(O)Cc1nsc(Nc2ccc(F)cc2)n1 (configuration not stated) | 2.5 | 88% | 316 | 0.32 | 3.4 mM (≈ 861 µg/mL) |  |  |  | 
4 | Cc1ccc(Nc2nc(CC(C)NC3CC(C)(C)NC(C)(C)C3)ns2)cc1Cl (configuration not stated) | 1.04 | 214% | 7.31 ×10⁴ No_unit | 20.6 | 5.57 mM (≈ 2350 µg/mL) | 0.0031 | 39.5 ×10⁻⁶ cm/s | 13.5 ×10⁻⁶ cm/s | 20.6 ×10⁻⁶ cm/s
5 | CC(Cc1nsc(Nc2ccc(F)cc2)n1)NC1CC(C)(C)NC(C)(C)C1 (configuration not stated) | 0.881 | 112% | 5.06 ×10⁴ No_unit | 158 | 18.2 mM (≈ 7130 µg/mL) |  | 18.6 ×10⁻⁶ cm/s | 8.7 ×10⁻⁶ cm/s | 16.3 ×10⁻⁶ cm/s
6 | CC(Cc1nsc(Nc2ccc(Cl)c(Cl)c2)n1)NC1CC(C)(C)NC(C)(C)C1 (configuration not stated) | 1.1 | 305% |  | 72.3 | 7.45 mM (≈ 3300 µg/mL) |  | 26.1 ×10⁻⁶ cm/s | 9.8 ×10⁻⁶ cm/s | 15.7 ×10⁻⁶ cm/s
7 | Cc1ccc(Nc2nc(CC(C)O)ns2)cc1 (configuration not stated) | 2.65 | 85% | 445 | 0.31 | 2.19 mM (≈ 546 µg/mL) |  |  |  | 
8 | Cc1ccc(Nc2nc(CC(C)NC3CC(C)(C)NC(C)(C)C3)ns2)cc1 (configuration not stated) | 0.82 | 128% | 4.44 ×10⁴ No_unit | 89.3 | 8.37 mM (≈ 3240 µg/mL) |  | 22.8 ×10⁻⁶ cm/s | 12.2 ×10⁻⁶ cm/s | 26.3 ×10⁻⁶ cm/s
9 | CC(Cc1nsc(Nc2ccc(F)c(Cl)c2)n1)NC1CC(C)(C)NC(C)(C)C1 (configuration not stated) | 0.699 | 189% | 3.25 ×10⁴ No_unit | 42 | 9.24 mM (≈ 3940 µg/mL) |  | 30.9 ×10⁻⁶ cm/s | 13.9 ×10⁻⁶ cm/s | 25.4 ×10⁻⁶ cm/s
10 | Cc1cc(Nc2nc(CC(C)NC3CC(C)(C)NC(C)(C)C3)ns2)no1 (configuration not stated) | -0.426 | 108% |  | 258.6 | 14.1 mM (≈ 5340 µg/mL) |  | 3.7 ×10⁻⁶ cm/s | 3.4 ×10⁻⁶ cm/s | 31.7 ×10⁻⁶ cm/s
11 | Cc1ccc(Cl)cc1Nc1nc(CC(C)NC2CC(C)(C)NC(C)(C)C2)ns1 (configuration not stated) | 0.839 | 177% | 4.56 ×10⁴ No_unit | 112.8 | 4.86 mM (≈ 2050 µg/mL) |  | 26.9 ×10⁻⁶ cm/s | 14.4 ×10⁻⁶ cm/s | 30.8 ×10⁻⁶ cm/s
12 | Cc1ccc(Cl)cc1Nc1nc(CC(C)O)ns1 (configuration not stated) | 3.02 | 88% |  | 0.56 | 0.445 mM (≈ 126 µg/mL) |  |  |  | 
13 | CC(Cc1nsc(Nc2ccc(Br)cc2)n1)NC1CC(C)(C)NC(C)(C)C1 (configuration not stated) | 0.31 | 82% | 1.36 ×10⁴ No_unit | 85 | 3.49 mM (≈ 1580 µg/mL) |  | 9.5 ×10⁻⁶ cm/s | 6.5 ×10⁻⁶ cm/s | 25.8 ×10⁻⁶ cm/s
14 | COc1ccc(Nc2nc(CC(C)O)ns2)cc1 (configuration not stated) | 2.31 | 108% | 205 | 0.58 | 3.04 mM (≈ 807 µg/mL) |  |  |  | 
15 | Cc1cc(Nc2nc(CC(C)O)ns2)no1 (configuration not stated) | 1.65 | 109% | 45 | 0.18 |  |  |  |  | 
16 | CC(O)Cc1nsc(Nc2ccc(Cl)cc2)n1 (configuration not stated) | 2.58 | 89% | 380 | 0.46 | 0.484 mM (≈ 130 µg/mL) |  |  |  | 
17 | CC(Cc1nsc(Nc2ccc(Cl)cc2)n1)NC1CC(C)(C)NC(C)(C)C1 (configuration not stated) | 0.262 | 172% | 1.22 ×10⁴ No_unit | 73 | 3.72 mM (≈ 1520 µg/mL) |  | 14.1 ×10⁻⁶ cm/s | 8.6 ×10⁻⁶ cm/s | 21.9 ×10⁻⁶ cm/s
18 | CC(Cc1nsc(NC2CC2)n1)NC1CC(C)(C)NC(C)(C)C1 (configuration not stated) | 0.0828 | 86% | 3.19 ×10³ No_unit | 655.5 | 310 mM (≈ 105000 µg/mL) |  | 6.8 ×10⁻⁶ cm/s | 5.4 ×10⁻⁶ cm/s | 27.6 ×10⁻⁶ cm/s
19 | CC(O)Cc1nsc(Nc2ccc(F)c(Cl)c2)n1 (configuration not stated) | 2.35 | 75% | 226 | 0.16 |  |  |  |  | 
20 | CSc1cccc(Nc2nc(CC(C)NC3CC(C)(C)NC(C)(C)C3)ns2)c1 (configuration not stated) | 0.643 | 117% | 2.92 ×10⁴ No_unit | 92.9 | 12 mM (≈ 5040 µg/mL) |  | 18.2 ×10⁻⁶ cm/s | 10.1 ×10⁻⁶ cm/s | 22.8 ×10⁻⁶ cm/s
21 | Cc1ccc(Nc2nc(CC(C)O)ns2)cc1Cl (configuration not stated) | 3.02 | 87% | 1.038 ×10³ No_unit | 1.68 | 0.483 mM (≈ 137 µg/mL) |  |  |  | 
